Several values for one entry are separate records, joined by “and”; a condition that tells them apart may be missing. Identical values can stand only once. Like-named read-outs stand apart in the source and are kept apart here.
Assays:
[1] = tested on: human liver microsomes from six individual liver donors; type: in vitro ADME; settings: for inhibition of M3 formation in donor HL-109: HL-109: low CYP2C19 activity, high CYP3A activity, no CYP3A5 expression
Outline: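 HLMs from six donors (2 CYP3A5 expressors, 4 non-expressors), 1 mg/mL, were preincubated 10 min with 0.5 μM CYP3cide plus 1 mM NADPH, with a methanol vehicle control. They were diluted 40-fold to 0.025 mg/mL in buffer with 1 mM NADPH, then 2 μM THC was added. Reactions ran 2 min before quench and LC-MS/MS. % activity remaining was normalised to vehicle, in duplicate.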

human FABP1 [2] = biological target: T1, human FABP1 (Homo sapiens, UniProt P07148); test: DAUDA displacement assay of cannabinoid binding to FABP1
T1 sequence (P07148 1-127): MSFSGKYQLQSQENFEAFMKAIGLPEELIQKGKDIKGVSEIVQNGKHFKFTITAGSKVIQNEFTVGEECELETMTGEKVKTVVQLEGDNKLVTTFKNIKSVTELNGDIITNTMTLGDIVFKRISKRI
Outline: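 Purified human FABP1, protein quantified by BCA and held on ice in gel filtration buffer with 0.5 mM DTT, titrated with test cannabinoid displacing DAUDA. Fluorescence spectra scanned at 600 nm/min, PMT 800 V. Bound-DAUDA signal extracted by singular value decomposition. Kd from ternary binding model fit; EC50 from three-parameter dose-response fit. Mean ± SD, three days, ≥2 protein batches.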

[3] = cited from earlier work
[4] = cited from earlier work; remark: listed apart in the source
[5] = THC unbound fraction in incubations with recombinant CYPs; type: in vitro ADME; settings: human, recombinant CYP3A4 microsomes (Supersomes), pH 7.4
Outline: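 Magnetic silica beads (50 μL), washed three times, were pre-equilibrated 30 min on ice with recombinant CYP at incubation protein concentration in 0.2 mL buffer. THC was added at each nominal kinetic concentration and incubated 30 min at 37 °C with shaking, then cooled 5 min at room temperature. Total and supernatant THC were measured by LC-MS/MS; fu = Cfree/Ctotal.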

[6] = tested on: human liver microsomes from three individual donors; test: Impact of FABP1 on THC metabolism in HLMs from individual donors; type: in vitro ADME; settings: HLM incubations
recombinant CYP2C19 = test: THC incubations with recombinant CYP2C19 in the presence and absence of FABP1; type: in vitro ADME, human
Outline: (§1)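 Recombinant CYP2C19 (Supersomes) at 1 nM (0.013 mg/mL microsomal protein), with nominal THC 0.02–1.0 μM, ±20 μM FABP1 added before 5 min preincubation at 37 °C. Started with 1 mM NADPH, 2 min, with a no-NADPH control, then quench and LC-MS/MS. Matched ±FABP1 pairs. Michaelis-Menten fits against free THC from bead measurements, with a mass-balance calculation when FABP1 was present. Replicates on separate days.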

CYP2C19 = test: as above; type: in vitro ADME, human; settings: human
Outline: as §1

human FABP1 [7] = biological target: T1, human FABP1; settings: read-out: Kd previously reported; cited from earlier work
[8] = THC unbound fraction in human liver microsome incubations; type: in vitro ADME; settings: pooled liver microsomes, pH 7.4
Outline: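 Magnetic silica beads (200 μL), washed three times, were pre-equilibrated 30 min on ice with HLM protein at incubation concentration in 0.5 mL buffer. THC was added at each nominal kinetic concentration and incubated 30 min at 37 °C with shaking, then cooled 5 min. Total and supernatant samples were quenched and measured by LC-MS/MS; fu = Cfree/Ctotal.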

[9] = tested on: HLMs and recombinant CYP2C9; settings: cited from earlier work; for Km: in HLM
recombinant CYP3A4 = test: THC incubations with recombinant CYP3A4 in the presence and absence of FABP1; type: in vitro ADME, human
Outline: (§2)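 Recombinant CYP3A4 (Supersomes) at 0.625 nM (0.004 mg/mL microsomal protein), with seven nominal THC concentrations of 0.156–3.75 μM, ±20 μM FABP1 added before 5 min preincubation at 37 °C. Started with 1 mM NADPH, 1 min, with a no-NADPH control, then LC-MS/MS. M4 data were fitted to an allosteric sigmoidal model (K0.5, h); other metabolites used Michaelis-Menten fits, against free THC; matched pairs.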

CYP3A4 = test: as above; type: in vitro ADME, human; settings: human
Outline: as §2

recombinant CYP2C9 = test: THC incubations with recombinant CYP2C9 in the presence and absence of FABP1; type: in vitro ADME, human; settings: recombinant CYP2C9, absence of FABP1
Outline: (§3)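 Recombinant CYP2C9 (Supersomes) at 1 nM (0.0016 mg/mL microsomal protein), with seven nominal THC concentrations of 10–640 nM in pH 7.4 phosphate buffer, ±20 μM FABP1 added before 5 min preincubation at 37 °C. Started with 1 mM NADPH, 1 min, with a no-NADPH control. Quench was acetonitrile/formic acid with 11-OH-THC-d3, then LC-MS/MS. Km,u and kcat came from Michaelis-Menten fits against free THC; matched pairs, separate days.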

CYP2C9 = test: as above; type: in vitro ADME, human; settings: human
Outline: as §3

[10] = tested on: pooled human liver microsomes; test: Kinetics of THC metabolite formation in pooled human liver microsomes; type: in vitro ADME; settings: pooled HLMs 0.1 mg/mL; mean ± SD, 3 days
Outline: (§4)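 Pooled HLMs at 0.1 mg/mL with nominal THC 0.05–5 μM in 100 mM potassium phosphate pH 7.4. After 5 min preincubation at 37 °C, 1 mM NADPH was added and reactions ran 2 min, within time linearity. Quench was acetonitrile/1% formic acid with 11-OH-THC-d3, then LC-MS/MS. Michaelis-Menten fits used bead-measured free THC; linear fits gave CLint,u where saturation was absent. Three days, duplicates.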

[11] = as above; type: in vitro ADME; settings: human, pooled human liver microsomes, pooled HLMs 0.1 mg/mL
Outline: as §4

recombinant CYPs = test: THC metabolite formation by a panel of recombinant CYPs; type: in vitro ADME, human; settings: 10 μM THC
Outline: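 Individual recombinant CYPs (10 pmol/mL) across a twelve-enzyme panel were preincubated 5 min at 37 °C with 10 μM THC in 100 mM potassium phosphate pH 7.4. Reactions were started with 1 mM NADPH and ran 15 min, then were quenched with acetonitrile/1% formic acid containing 11-OH-THC-d3 and analysed by LC-MS/MS. Relative formation was the metabolite/internal-standard peak-area ratio; peaks below S/N 5 were not quantified.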

[12] = THC depletion, 500 nM nominal, 0.2% BSA
[13] = recombinant CYP3A4, absence of FABP1, allosteric sigmoidal model

## CCC1(c2ccccc2)NC(=O)N(Cc2ccccc2)C1=O (single isomer, unassigned; (+)) [Benzylnirvanol, (+)-N-3-benzylnirvanol]
[1]
  inhibition of M3 formation in donor HL-109: no impact

## CCCCC/C=C\C/C=C\C/C=C\C/C=C\CCCC(=O)OC(CO)CO [2AG, 2-arachidonoylglycerol]
Human FABP1 [2]
  EC50: 180 ± 20 nM
  Kd: 60 ± 40 nM

## CCCCC/C=C\C/C=C\C/C=C\C/C=C\CCCC(=O)NCCO [AEA, anandamide]
Human FABP1 [2]
  EC50: 310 ± 140 nM

## C=C(C)[C@@H]1CCC(C)=C[C@H]1c1c(O)cc(CCCCC)cc1O [CBD, cannabidiol]
Human FABP1 [2]
  EC50: 920 ± 70 nM

## Cc1ccc(-c2c(-c3nn(C)c4ncnc(N5CC[C@H](N6CCCCC6)C5)c34)cnn2C)cc1 [CYP3cide]
[1]; CYP3cide 0.5 μM
  inhibition of M4 formation in donors without CYP3A5 expression: ~100%
[1]
  inhibition of M3 formation in donor HL-109: ~100%

## CCCCCc1cc(O)c2c(c1)OC(C)(C)[C@@H]1CCC(C)=C[C@@H]21 [THC, Δ9-tetrahydrocannabinol]
[3]
  blood to plasma ratio: 0.67
[3]; plasma
  plasma protein binding fu: 0.01
[4]; after iv administration
  dose recovered in urine and feces: less than 1%
[4]; after oral dosing
  THC exposure (AUC) in CYP2C9*3/*3 carriers compared to CYP2C9*1/*1 carriers: 3 fold
[4]
  hepatic extraction ratio: around 0.8
  increase of AUC of THC when co-administered with ketoconazole: ~ 80%
[4]; estimated from AUC in CYP2C9 genotypes
  contribution of CYP2C9 to THC clearance (fraction metabolized): about 70%
[4]; oral dosing of THC
  THC exposure on co-administration of rifampicin: decreases THC exposure
[5]
  fraction unbound at 30 min: 0.15 ± 0.02
[6]; 2 μM THC, 20 μM FABP1 vs absence
  decrease in free concentrations of THC by FABP1 binding: 86%
[6]; 2 μM nominal THC
  free THC in the absence of FABP1: 14 nM
[6]; 2 μM nominal THC, 20 μM FABP1
  free THC in the presence of FABP1: 2 nM
Recombinant CYP2C19; recombinant CYP2C19, 20 μM FABP1
  kcat + FABP1, 11-OH-THC formation: 8.0 ± 2.0 min⁻¹
Recombinant CYP2C19; recombinant CYP2C19, absence of FABP1
  kcat −FABP1, 11-OH-THC formation: 14 min⁻¹ and 14 ± 0.68 min⁻¹
CYP2C19; recombinant CYP2C19 (Supersomes) with 20 μM FABP1, Km,u + FABP1, 11-OH-THC formation, recombinant CYP2C19, 20 μM FABP1
  Km at 2 min: 5.2 ± 0.64 nM
CYP2C19; recombinant CYP2C19 (Supersomes) with 20 μM FABP1, Km,u + FABP1, M3 formation, recombinant CYP2C19, 20 μM FABP1
  Km at 2 min: 4.7 ± 0.72 nM
CYP2C19; recombinant CYP2C19 (Supersomes), Km,u −FABP1, 11-OH-THC formation, recombinant CYP2C19, absence of FABP1
  Km at 2 min: 2.2 nM
CYP2C19; recombinant CYP2C19 (Supersomes), Km,u −FABP1, M3 formation, recombinant CYP2C19, absence of FABP1
  Km at 2 min: 2.2 nM
Human FABP1 [7]
  Kd: 2900 nM
Human FABP1 [2]
  EC50: 220 ± 130 nM
[8]
  fraction unbound at 30 min: 0.015 ± 0.001
[9]; [12]
  THC metabolic clearance in pooled HLMs assigned to CYP2C9: 91% and > 90%
  THC metabolic clearance in pooled HLMs assigned to CYP2D6: 9%
[9]; read-out: unbound Km (Km,u) for 11-OH-formation
  Km: 8 nM
[9]; read-out: unbound Km (Km,u) for THC depletion
  Km: 7 nM
Recombinant CYP3A4; 20 μM FABP1
  M3 formation by recombinant CYP3A4 in the presence of FABP1: completely abolished
Recombinant CYP3A4; [13]
  K0.5,u −FABP1, M4 formation: 43 ± 25 nM
  hill slope (h), M4 formation: 1.4 ± 0.5
CYP3A4; recombinant CYP3A4 (Supersomes) with 20 μM FABP1, Km,u + FABP1, M2 formation, recombinant CYP3A4, 20 μM FABP1
  Km at 1 min: > 20 nM
CYP3A4; recombinant CYP3A4 (Supersomes) with 20 μM FABP1, Km,u + FABP1, M4 formation, recombinant CYP3A4, 20 μM FABP1
  Km at 1 min: > 20 nM
CYP3A4; recombinant CYP3A4 (Supersomes), Km,u of the other three major metabolites, formed mainly by recombinant CYP3A4/5
  Km at 1 min: > 10 nM
CYP3A4; recombinant CYP3A4 (Supersomes), Km,u −FABP1, M2 formation, recombinant CYP3A4, absence of FABP1
  Km at 1 min: 29 ± 19 nM
CYP3A4; recombinant CYP3A4 (Supersomes), Km,u −FABP1, M3 formation, recombinant CYP3A4, absence of FABP1
  Km at 1 min: 18 ± 13 nM
Recombinant CYP2C9; read-out: Km,u −FABP1, 11-OH-THC formation
  Km: 0.77 ± 0.16 nM
Recombinant CYP2C9
  kcat −FABP1, 11-OH-THC formation: 12 min⁻¹ and 12 ± 0.87 min⁻¹
CYP2C9; recombinant CYP2C9 (Supersomes) with 20 μM FABP1, Km,u + FABP1, 11-OH-THC formation, recombinant CYP2C9, 20 μM FABP1
  Km at 1 min: > 20 nM
CYP2C9; recombinant CYP2C9 (Supersomes), Km,u −FABP1, 11-OH-THC formation, recombinant CYP2C9, absence of FABP1
  Km at 1 min: 0.8 nM
[10]
  Vmax of 11-OH-THC formation: 521 ± 53 pmol/min/mg HLM
[11]; Km,unbound of M2 formation, free THC concentrations
  Km at 2 min: > 45 nM
[11]; Km,unbound of M3 formation, free THC concentrations
  Km at 2 min: > 45 nM
[11]; Km,unbound of M4 formation, no saturation, linear
  Km at 2 min: > 45 nM
Recombinant CYPs
  velocity of 11-OH-THC formation by CYP2C9 and CYP2C19 relative to CYP2D6: ~ 3 fold
  velocity of 11-OH-THC formation by CYP2C9 and CYP2C19 relative to other CYPs: > 10 fold
